One molecule from ChEMBL document CHEMBL4732034, “Amino alcohol acrylonitriles as broad spectrum and tumour selective cytotoxic agents” (RSC Med Chem, 2021) can be followed below.

One data set has as its system HT-29. In words: Cytotoxicity against human HT29 cells assessed as growth inhibition measured after 72 hrs by SRB assay. It counts as functional. The method, boiled down:
(§1)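 Cancer lines were kept in DMEM with 10% FBS and glutamine at 37 °C, 5% CO2, and seeded at 2500–4000 cells per well in duplicate. Compound (from 40 mM DMSO stocks) was added 24 h after plating and left for 72 h. Cells were TCA-fixed, stained with SRB and read at 540 nm. GI50 came from an eight-point dose-response, using the change from day-0 optical density, with three to four independent replicates.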
A general note: The SRB assay estimates cell density from bound dye.

Data set [1] can be described thus: Cytotoxicity against human SJG2 cells assessed as growth inhibition measured after 72 hrs by SRB assay. Type of data set: functional. The conditions noted are these: SJ-G2. The procedure, abridged: as §1
A further data set deals with A-431. As to the kind of experiment: Cytotoxicity against human A431 cells assessed as growth inhibition measured after 72 hrs by SRB assay. It counts as functional. The procedure, abridged: as §1
Data set [2] is described as follows: Selectivity index, ratio of GI50 for human MCF10A cells to GI50 for human MCF-7 cells by SRB assay. It counts as toxicity. Particulars: MCF10A cells versus MCF-7 cells, read-out: RatioGI50. The procedure, abridged:
(§2)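 Fold selectivity is the MCF10A GI50 divided by the cancer-line GI50. Each GI50 is from the 72 h SRB assay: eight-point dose-response, day-0 optical density baseline, three to four separate replicates.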

Data set [3] is described as follows: Selectivity index, ratio of GI50 for human MCF10A cells to GI50 for human T47D cells by SRB assay. Type of data set: toxicity. Particulars: MCF10A cells versus T47D cells, read-out: RatioGI50. The method, boiled down: as §2
The next data set relates to BE(2)-C. As to the kind of experiment: Cytotoxicity against human BE2C cells assessed as growth inhibition measured after 72 hrs by SRB assay. It counts as functional. The method, boiled down: as §1
In the next data set the test system is U-87 MG. As to the kind of experiment: Cytotoxicity against human U87 cells assessed as growth inhibition measured after 72 hrs by SRB assay. It counts as functional, U-87MG ATCC. The procedure, abridged: as §1
Another data set has as its system DU-145. As to the kind of experiment: Cytotoxicity against human DU-145 cells assessed as growth inhibition measured after 72 hrs by SRB assay. It counts as functional. The procedure, abridged: as §1
The next data set has as its system MDA-MB-468. As to the kind of experiment: Cytotoxicity against human MDA-MB-468 cells assessed as growth inhibition measured after 72 hrs by SRB assay. Type of data set: functional. The method, boiled down: as §1
The subject of a further data set is NCI-H460. As to the kind of experiment: Cytotoxicity against human H460 cells assessed as growth inhibition measured after 72 hrs by SRB assay. Type of data set: functional. The method, boiled down: as §1
Data set [4] has as its target T1, Aryl hydrocarbon receptor (Homo sapiens, UniProt P35869).
T1 sequence (P35869 whole entry): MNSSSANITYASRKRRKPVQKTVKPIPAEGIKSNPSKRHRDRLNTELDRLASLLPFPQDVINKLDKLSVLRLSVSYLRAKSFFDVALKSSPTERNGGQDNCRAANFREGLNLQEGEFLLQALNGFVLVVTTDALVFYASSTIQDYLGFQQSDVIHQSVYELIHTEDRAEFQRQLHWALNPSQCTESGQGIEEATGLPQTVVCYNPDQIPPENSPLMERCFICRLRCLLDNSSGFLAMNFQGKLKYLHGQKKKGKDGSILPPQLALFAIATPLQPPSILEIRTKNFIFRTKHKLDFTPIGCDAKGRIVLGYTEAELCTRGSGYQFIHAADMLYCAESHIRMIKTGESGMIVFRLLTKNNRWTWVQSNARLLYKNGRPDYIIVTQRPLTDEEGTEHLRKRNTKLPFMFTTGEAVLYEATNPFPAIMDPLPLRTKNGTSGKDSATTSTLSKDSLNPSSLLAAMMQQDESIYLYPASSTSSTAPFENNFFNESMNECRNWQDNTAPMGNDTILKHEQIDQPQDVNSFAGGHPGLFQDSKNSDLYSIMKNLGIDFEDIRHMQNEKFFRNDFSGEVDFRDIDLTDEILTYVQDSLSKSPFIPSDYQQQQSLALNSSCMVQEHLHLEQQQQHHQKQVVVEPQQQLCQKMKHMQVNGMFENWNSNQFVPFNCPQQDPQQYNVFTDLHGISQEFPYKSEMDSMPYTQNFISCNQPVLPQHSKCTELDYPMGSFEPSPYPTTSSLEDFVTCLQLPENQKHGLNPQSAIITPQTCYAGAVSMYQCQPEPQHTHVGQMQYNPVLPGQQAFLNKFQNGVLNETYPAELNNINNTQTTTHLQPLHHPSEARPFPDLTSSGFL
In words: Activation of AhR in human HT29-Lucia cells expressing secreted Lucia luciferase reporter gene assessed as increase in receptor transactivation by measuring fold increase in reporter activity at 25 uM measured after 24 hrs by luciferase reporter gene assay relative to control. It counts as cell-based. The conditions noted are these: HT-29, human, read-out: FC. The procedure, abridged: (§3)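 HT29-Lucia cells (stable secreted Lucia luciferase reporter under a minimal promoter with the human CYP1A1 regulatory sequence, six DREs) were grown without antibiotics for 24 h before compound addition. At 24 and 48 h, supernatant was read by luminescence with QUANTI-Luc. Assays were run twice, and values are fold-change versus DMSO-treated cells. FICZ and CH223191 (5 μM) were included as controls.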
Background: A reporter such as luciferase makes a cellular process visible.

The next data set has as its system A2780. As to the kind of experiment: Cytotoxicity against human A2780 cells assessed as growth inhibition measured after 72 hrs by SRB assay. It counts as functional. The procedure, abridged: as §1
A further data set has as its system MCF7. As to the kind of experiment: Cytotoxicity against human MCF-7 cells assessed as growth inhibition measured after 72 hrs by SRB assay. It counts as functional. The method, boiled down:
as §1

For data set [5], the target named is T1, Aryl hydrocarbon receptor. As to the kind of experiment: Activation of AhR in human HT29-Lucia cells expressing secreted Lucia luciferase reporter gene assessed as increase in receptor transactivation by measuring fold increase in reporter activity at 25 uM measured after 48 hrs by luciferase reporter gene assay relative to control. The conditions noted are these: HT-29, human, read-out: FC. It counts as cell-based. The method, boiled down:
as §3

The nature of data set [6]: Selectivity index, ratio of GI50 for human MCF10A cells to GI50 for human MDA-MB-468 cells by SRB assay. It counts as toxicity. The conditions noted are these: MCF10A cells versus MDA-MB-468 cells, read-out: RatioGI50. The method, boiled down:
as §2

The next data set deals with T2, CYP1A1 (Homo sapiens, UniProt P35869).
T2 sequence (P35869 whole entry): T1 sequence (P35869 whole entry)
As to the kind of experiment: Activation of AhR in human MDA-MB-468 cells assessed as fold increase in CYP1A1 mRNA expression at 5 uM measured after 8 hrs by qPCR assay relative to control. It counts as cell-based. Particulars: read-out: FC. The method, boiled down: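 MDA-MB-468 cells were exposed for 8 h, then total RNA was extracted. CYP1A1 was quantified by qPCR with β2M as reference: 95 °C for 5 min, then 40 cycles of 95 °C for 5 s and 60 °C for 10 s. Fold change was calculated by the comparative Ct method.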
In general terms: In qPCR the cycle at which signal appears reflects the starting amount.

A further data set concerns MIA PaCa-2. In words: Cytotoxicity against human MIA cells assessed as growth inhibition measured after 72 hrs by SRB assay. Type of data set: functional. The method, boiled down:
as §1

Data set [7] in a line: Cytotoxicity against human MCF10A cells assessed as growth inhibition measured after 72 hrs by SRB assay. Type of data set: cell-based, MCF-10A.
The next data set deals with T47D. In words: Cytotoxicity against human T47D cells assessed as growth inhibition measured after 72 hrs by SRB assay. It counts as functional. The method, boiled down: as §1

By GI50 is commonly meant the concentration that inhibits growth by half.

Consider `N#C/C(=C\c1ccc(OCC(O)CN2CCN(c3ccc(C#N)cc3)CC2)cc1)c1ccc(Cl)c(Cl)c1` (racemic), for which the GI50 with HT-29 is 50 µM; in [1], over 50 µM; in the data set on A-431, 20 µM; in the data set with BE(2)-C, 31 µM; with U-87 MG, over 50 µM; in the data set with DU-145 it was 17 µM. Further, the concentration for 50% growth inhibition (GI50) in the data set on MDA-MB-468 is 6 µM; in the data set on NCI-H460, over 50 µM; with A2780, 15 µM; in the data set with MCF7, 5.8 µM; in the data set with MIA PaCa-2 it was over 50 µM; with T47D, 2.3 µM. Besides, the selectivity ratio was found to be 8.1 in data set [2], 20 in [3] and 7.8 in data set [6]. In addition, the results for the fold induction at 25 µM in data set [4] and in data set [5] were 1.69 and 1.84, respectively. Moreover, the fold induction at 8 h, 5 µM at CYP1A1 is 7.6. Further, in data set [7], the GI50 at 72 h worked out at 47 µM.
